According to ChEMBL document CHEMBL4229364, “Structure-activity relationships of 2, 4-disubstituted pyrimidines as dual ERα/VEGFR-2 ligands with anti-breast cancer activity” (Eur J Med Chem, 2018):
Calls of active or inactive are those of the source. The calls are words filed in the database; no cut-off is given here.

Tests used:
Ishikawa = assay: Antiproliferative activity against human Ishikawa cells after 48 hrs by MTT assay; format: functional, cell-based
Summary of the method: (§1)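 MTT assay. Cells were grown in RPMI1640 with 10% FBS and penicillin/streptomycin at 37°C, 5% CO2, seeded at 1×10^5/mL and rested 24 h. Compound was added at 4×10^-5 to 1×10^-6 mol/L for 48 h; controls received 1% DMSO. MTT (5 mg/mL) was added for 4 h in the dark and the formazan dissolved in DMSO. A490 was read and IC50 derived.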

MCF7 [1] = assay: Antiproliferative activity against human MCF7 cells after 48 hrs by MTT assay; format: functional, cell-based; conditions: MCF7, 48 h; summary of the method: as §1
HUVEC = assay: Antiproliferative activity against HUVEC after 48 hrs by MTT assay; format: functional, cell-based; conditions: Homo sapiens; summary of the method: as §1
[2] = target: T1, Vascular endothelial growth factor receptor 2 (Homo sapiens, UniProt P35968); conditions: at 10 µM
T1 sequence (P35968 whole entry): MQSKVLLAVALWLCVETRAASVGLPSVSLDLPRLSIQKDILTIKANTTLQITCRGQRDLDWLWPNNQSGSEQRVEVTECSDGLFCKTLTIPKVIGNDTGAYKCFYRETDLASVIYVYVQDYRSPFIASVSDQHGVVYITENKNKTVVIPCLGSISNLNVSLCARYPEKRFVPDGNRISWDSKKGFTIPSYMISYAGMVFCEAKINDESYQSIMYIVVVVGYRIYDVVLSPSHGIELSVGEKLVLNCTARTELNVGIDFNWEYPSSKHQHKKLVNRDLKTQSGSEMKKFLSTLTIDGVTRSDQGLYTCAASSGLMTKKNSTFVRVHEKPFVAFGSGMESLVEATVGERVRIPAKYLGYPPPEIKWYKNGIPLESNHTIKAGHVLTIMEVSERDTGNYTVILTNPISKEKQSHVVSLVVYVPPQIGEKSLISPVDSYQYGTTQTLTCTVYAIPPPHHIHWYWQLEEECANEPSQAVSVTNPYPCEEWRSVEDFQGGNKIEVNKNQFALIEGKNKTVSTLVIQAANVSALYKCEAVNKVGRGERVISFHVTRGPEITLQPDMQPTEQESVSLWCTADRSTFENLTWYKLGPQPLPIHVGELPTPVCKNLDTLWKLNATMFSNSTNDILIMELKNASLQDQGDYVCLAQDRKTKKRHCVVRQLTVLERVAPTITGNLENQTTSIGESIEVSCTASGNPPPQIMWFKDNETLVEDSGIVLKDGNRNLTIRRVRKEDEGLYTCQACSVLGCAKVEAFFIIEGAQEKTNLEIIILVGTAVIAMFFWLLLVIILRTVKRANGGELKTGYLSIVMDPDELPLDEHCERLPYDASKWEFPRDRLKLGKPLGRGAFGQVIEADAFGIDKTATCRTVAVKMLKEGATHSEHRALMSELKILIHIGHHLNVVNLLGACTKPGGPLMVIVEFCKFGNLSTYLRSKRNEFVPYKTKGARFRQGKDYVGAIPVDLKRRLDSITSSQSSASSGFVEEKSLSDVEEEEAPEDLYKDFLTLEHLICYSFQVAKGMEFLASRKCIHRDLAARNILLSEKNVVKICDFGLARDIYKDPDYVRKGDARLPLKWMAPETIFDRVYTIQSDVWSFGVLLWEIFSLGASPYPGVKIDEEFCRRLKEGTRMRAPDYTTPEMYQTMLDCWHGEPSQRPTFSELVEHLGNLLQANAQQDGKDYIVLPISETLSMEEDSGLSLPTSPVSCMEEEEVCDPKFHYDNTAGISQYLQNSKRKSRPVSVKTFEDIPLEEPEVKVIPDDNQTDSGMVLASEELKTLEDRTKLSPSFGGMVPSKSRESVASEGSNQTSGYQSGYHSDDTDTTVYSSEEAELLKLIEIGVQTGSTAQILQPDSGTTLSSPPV

[3] = target: T1, Vascular endothelial growth factor receptor 2; assay: Inhibition of VEGFR2 (unknown origin) using TK substrate after 1 hr by HTRF assay
Estrogen receptor = target: T2, Estrogen receptor (Homo sapiens, UniProt P03372); assay: Displacement of Fluormone ES2 Green from full length human ER-alpha expressed in insect cells after 2 hrs by fluorescence polarization assay
T2 sequence (P03372 whole entry): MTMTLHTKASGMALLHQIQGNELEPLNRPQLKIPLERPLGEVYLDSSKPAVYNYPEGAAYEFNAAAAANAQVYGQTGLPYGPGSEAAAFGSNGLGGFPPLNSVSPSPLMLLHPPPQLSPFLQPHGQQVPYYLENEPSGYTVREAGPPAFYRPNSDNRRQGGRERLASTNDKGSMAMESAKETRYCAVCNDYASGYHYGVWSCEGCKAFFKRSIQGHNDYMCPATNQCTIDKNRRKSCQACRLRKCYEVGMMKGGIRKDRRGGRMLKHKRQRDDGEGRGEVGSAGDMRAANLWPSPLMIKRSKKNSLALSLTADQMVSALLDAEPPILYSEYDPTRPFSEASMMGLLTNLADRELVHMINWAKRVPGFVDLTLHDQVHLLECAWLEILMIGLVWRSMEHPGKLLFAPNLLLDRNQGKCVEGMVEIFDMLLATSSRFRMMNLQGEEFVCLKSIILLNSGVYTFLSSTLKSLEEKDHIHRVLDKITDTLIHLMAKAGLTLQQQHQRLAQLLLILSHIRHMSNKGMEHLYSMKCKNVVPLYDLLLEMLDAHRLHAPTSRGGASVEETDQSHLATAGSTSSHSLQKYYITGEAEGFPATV

Chorioallantoic membrane [4] = assay: In vivo antiangiogenic activity in chicken egg chorioallantoic membrane at 1 uM after 72 hrs; format: functional, organism-based; conditions: Gallus gallus
Summary of the method: (§2)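 Chick CAM assay. Fertilized eggs were incubated 7 days at 37°C, then a window of about 1 cm² was opened in the shell. […] Eggs were incubated a further 72 h at 37°C and 60% humidity. CAM was fixed in acetone/ethanol for 10 min and vessels imaged.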

T47D = assay: Antiproliferative activity against human T47D cells after 48 hrs by MTT assay; format: functional, cell-based; summary of the method: as §1
MDA-MB-231 = assay: Antiproliferative activity against human MDA-MB-231 cells after 48 hrs by MTT assay; format: functional, cell-based; summary of the method: as §1
MCF7 [5] = assay: Induction of apoptosis in human MCF7 cells assessed as early apoptotic cells at 1 uM after 24 hrs by Annexin V-FITC/propidium iodide staining based flow cytometry (reference value: 4.46%); format: functional
MCF7 [6] = assay: Potency index, ratio of raloxifene IC50 to compound IC50 for antiproliferative activity against human MCF7 cells; format: functional
Summary of the method: (§3)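 Potency index is the reference drug's MCF-7 MTT IC50 divided by the compound's IC50. Reference drugs were tamoxifen or raloxifene. Cells received 48 h exposure over 4×10^-5 to 1×10^-6 mol/L with a 1% DMSO control, then A490 readout.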

MCF7 [7] = assay: Induction of apoptosis in human MCF7 cells after 24 hrs by Annexin V-FITC/propidium iodide staining based flow cytometry; format: functional, cell-based
Chorioallantoic membrane [8] = assay: In vivo antiangiogenic activity in chicken egg chorioallantoic membrane after 72 hrs; format: functional, organism-based; conditions: Gallus gallus; summary of the method: as §2
MCF7 [9] = assay: Effect on total RAF1 protein expression in human MCF7 cells at 0.5 uM after 24 hrs by Western blot analysis; format: ADME, cell-based; conditions: mcf7, 24 h
MCF7 [10] = assay: Antimigratory activity against human MCF7 cells at 0.5 to 1 uM after 48 hrs by crystal violet staining based microscopic method; format: functional, cell-based
Summary of the method: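 Transwell assay on Matrigel-coated membranes, 5×10^4 cells per well. Cells were treated at plating. After 24 h the invading cells were fixed, with 48 h seeding. Cells were stained with crystal violet (0.1% in 20% methanol) and counted by microscopy. Treatments were 0.5 and 1 µM, with DMSO as vehicle control.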

MCF7 [11] = assay: Induction of apoptosis in human MCF7 cells assessed as necrtotic cells at 1 uM after 24 hrs by Annexin V-FITC/propidium iodide staining based flow cytometry (reference value: 2.05%); format: functional
MCF7 [12] = assay: Potency index, ratio of tamoxifen IC50 to compound IC50 for antiproliferative activity against human MCF7 cells; format: functional; summary of the method: as §3
MCF7 [13] = assay: Induction of apoptosis in human MCF7 cells assessed as live cells at 0.5 uM after 24 hrs by Annexin V-FITC/propidium iodide staining based flow cytometry (reference value: 87.5%); format: functional
MCF7 [14] = assay: Induction of apoptosis in human MCF7 cells assessed as live cells at 1 uM after 24 hrs by Annexin V-FITC/propidium iodide staining based flow cytometry (reference value: 87.5%); format: functional
MCF7 [15] = assay: Induction of apoptosis in human MCF7 cells assessed as necrtotic cells at 0.5 uM after 24 hrs by Annexin V-FITC/propidium iodide staining based flow cytometry (reference value: 2.05%); format: functional
MCF7 [16] = assay: Induction of apoptosis in human MCF7 cells assessed as early apoptotic cells at 0.5 uM after 24 hrs by Annexin V-FITC/propidium iodide staining based flow cytometry (reference value: 4.46%); format: functional
[17] = target: RAF proto-oncogene serine/threonine-protein kinase (Homo sapiens) (UniProt P04049); assay: Inhibition of RAF1 phosphorylation in human MCF7 cells at 0.5 uM after 24 hrs by Western blot analysis; format: cell-based
Sequence of RAF proto-oncogene serine/threonine-protein kinase (Homo sapiens) (P04049 whole entry): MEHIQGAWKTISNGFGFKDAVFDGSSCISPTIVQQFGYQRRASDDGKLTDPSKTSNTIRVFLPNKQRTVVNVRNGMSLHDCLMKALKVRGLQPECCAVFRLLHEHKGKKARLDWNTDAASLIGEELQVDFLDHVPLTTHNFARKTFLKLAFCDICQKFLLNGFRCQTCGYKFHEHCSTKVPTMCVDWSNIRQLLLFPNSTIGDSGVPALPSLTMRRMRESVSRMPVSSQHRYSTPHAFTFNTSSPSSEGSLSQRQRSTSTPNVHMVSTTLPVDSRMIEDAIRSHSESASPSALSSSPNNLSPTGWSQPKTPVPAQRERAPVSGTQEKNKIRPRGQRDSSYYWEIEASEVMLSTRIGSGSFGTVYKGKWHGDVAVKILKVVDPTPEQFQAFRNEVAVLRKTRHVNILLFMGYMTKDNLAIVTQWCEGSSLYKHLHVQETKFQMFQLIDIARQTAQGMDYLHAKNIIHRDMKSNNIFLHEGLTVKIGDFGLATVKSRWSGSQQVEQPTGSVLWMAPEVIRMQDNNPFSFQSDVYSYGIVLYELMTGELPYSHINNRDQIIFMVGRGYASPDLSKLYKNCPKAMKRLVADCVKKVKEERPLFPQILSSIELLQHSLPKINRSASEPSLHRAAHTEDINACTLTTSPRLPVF

MCF7 [18] = assay: Induction of apoptosis in human MCF7 cells assessed as late apoptotic cells at 1 uM after 24 hrs by Annexin V-FITC/propidium iodide staining based flow cytometry (reference value: 6.01%); format: functional
MCF7 [19] = assay: Induction of apoptosis in human MCF7 cells assessed as late apoptotic cells at 0.5 uM after 24 hrs by Annexin V-FITC/propidium iodide staining based flow cytometry (reference value: 6.01%); format: functional
[20] = target: T3, Estrogen receptor (Homo sapiens) (UniProt P03372); assay: Antagonist activity at ERalpha in human MCF7 cells assessed as reduction in E2-induced progesterone receptor mRNA level at 0.4 uM by RT-PCR method; format: cell-based
T3 sequence (whole entry): T2 sequence (P03372 whole entry)
Summary of the method: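 Quantitative RT-PCR of progesterone receptor mRNA in MCF-7 cells. RNA was reverse transcribed to cDNA and amplified with SYBR Green: 95°C 2 min, then 40 cycles of 95°C 10 s, 60°C 30 s, 95°C 10 s. Signal was normalized to GAPDH and quantified by ΔΔCT. Values are mean ± SD, n=3, compared against the E2 group.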

[21] = target: T1, Vascular endothelial growth factor receptor 2; conditions: HUVEC, at 1 µM
[22] = target: Mitogen-activated protein kinase; ERK1/ERK2 (Homo sapiens) (UniProt P27361+P28482); assay: Inhibition of ERK1/ERK2 phosphorylation in human MCF7 cells at 0.5 uM after 24 hrs by Western blot analysis; format: cell-based
Sequence of Mitogen-activated protein kinase; ERK1/ERK2 (Homo sapiens) (P27361 whole entry, looked up): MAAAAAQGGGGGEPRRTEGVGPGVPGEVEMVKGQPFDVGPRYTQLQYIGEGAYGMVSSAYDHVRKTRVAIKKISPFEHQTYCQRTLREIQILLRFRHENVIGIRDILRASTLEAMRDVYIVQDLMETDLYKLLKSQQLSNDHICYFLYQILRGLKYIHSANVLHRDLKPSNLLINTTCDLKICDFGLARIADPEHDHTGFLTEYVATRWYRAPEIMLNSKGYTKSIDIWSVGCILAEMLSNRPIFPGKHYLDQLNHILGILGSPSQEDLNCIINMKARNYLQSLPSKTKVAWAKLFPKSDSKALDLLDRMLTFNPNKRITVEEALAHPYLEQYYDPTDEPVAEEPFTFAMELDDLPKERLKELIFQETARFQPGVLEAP
Sequence of Mitogen-activated protein kinase; ERK1/ERK2 (Homo sapiens) (P28482 whole entry, looked up): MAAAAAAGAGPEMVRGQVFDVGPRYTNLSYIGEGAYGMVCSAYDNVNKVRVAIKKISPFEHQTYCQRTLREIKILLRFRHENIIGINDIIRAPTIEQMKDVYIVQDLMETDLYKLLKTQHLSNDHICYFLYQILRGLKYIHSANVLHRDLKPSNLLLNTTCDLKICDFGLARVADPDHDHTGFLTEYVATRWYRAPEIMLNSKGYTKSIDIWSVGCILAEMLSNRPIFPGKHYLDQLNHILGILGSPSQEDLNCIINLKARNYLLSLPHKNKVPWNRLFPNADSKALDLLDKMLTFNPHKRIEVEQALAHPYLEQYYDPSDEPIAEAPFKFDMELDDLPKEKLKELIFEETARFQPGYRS

CCN(CC)CCOc1ccc(Nc2cc(Cl)nc(-c3ccc(OC)cc3)n2)cc1
IC50 (Ishikawa): 11.7 µM | IC50 (MCF7 [1]): 36.8 µM | IC50 (HUVEC): 9.24 µM | inhibition [2]: 89.7% | IC50 [3]: 0.174 µM | IC50 (Estrogen receptor): 4.74 µM

CCN(CC)CCNC(=O)c1c(C)[nH]c(/C=C2\C(=O)Nc3ccc(F)cc32)c1C [SUNITINIB]
IC50 (HUVEC): 6.36 µM | Activity (Chorioallantoic membrane [4]): Active

CN(C)CCOc1ccc(Nc2nc(-c3ccc(O)cc3)nc(Cl)c2-c2ccccc2)cc1
IC50 (Ishikawa): 37.1 µM | IC50 (MCF7 [1]): 33.1 µM | IC50 (HUVEC): 13.8 µM | inhibition [2]: 68.5% | IC50 [3]: > 1 µM | IC50 (Estrogen receptor): 3.42 µM

CCN(CC)CCOc1ccc(Nc2nc(-c3ccc(OC)cc3)nc(Cl)c2-c2ccccc2)cc1
IC50 (Ishikawa): 9.98 µM | IC50 (MCF7 [1]): 8.59 µM | IC50 (HUVEC): 4.34 µM | inhibition [2]: 90.3% | IC50 [3]: 0.067 µM

CCN(CC)CC(=O)Nc1ccc(Nc2nc(-c3ccc(OC)cc3)nc(Cl)c2-c2ccccc2)cc1
IC50 (Ishikawa): > 40 µM | IC50 (MCF7 [1]): > 40 µM | IC50 (HUVEC): > 40 µM | inhibition [2]: 40.2% | IC50 [3]: > 1 µM

COc1ccc(-c2nc(Cl)cc(Nc3ccc(NC(=O)CN(C)C)cc3)n2)cc1
IC50 (Ishikawa): > 40 µM | IC50 (MCF7 [1]): > 40 µM | IC50 (HUVEC): > 40 µM | inhibition [2]: 66.2% | IC50 [3]: > 1 µM

COc1ccc(-c2nc(Cl)c(-c3ccccc3)c(Nc3ccc(NC(=O)CN(C)C)cc3)n2)cc1
IC50 (Ishikawa): 17.1 µM | IC50 (MCF7 [1]): 17.7 µM | IC50 (HUVEC): 10.3 µM | inhibition [2]: 50.8% | IC50 [3]: > 1 µM

COc1ccc(-c2nc(Cl)cc(Nc3ccc(NC(=O)CN4CCCC4)cc3)n2)cc1
IC50 (Ishikawa): 18.4 µM | IC50 (MCF7 [1]): 23.4 µM | IC50 (HUVEC): 4.82 µM | inhibition [2]: 61.3% | IC50 [3]: > 1 µM | IC50 (Estrogen receptor): 2.86 µM

O=C(c1ccc(OCCN2CCCCC2)cc1)c1c(-c2ccc(O)cc2)sc2cc(O)ccc12 [RALOXIFENE]
IC50 (Ishikawa): 24.4 µM | IC50 (MCF7 [1]): 13.2 µM

COc1ccc(-c2nc(Cl)cc(Oc3ccc(OCCN(C)C)cc3)n2)cc1
IC50 (Ishikawa): > 40 µM | IC50 (MCF7 [1]): > 40 µM | IC50 (HUVEC): > 40 µM | inhibition [2]: 61.2% | IC50 [3]: > 1 µM | IC50 (Estrogen receptor): 5.96 µM

COc1ccc(-c2nc(Cl)c(-c3ccccc3)c(Nc3ccc(OCCN(C)C)cc3)n2)cc1
IC50 (Ishikawa): 6.34 µM | IC50 (MCF7 [1]): 7.56 µM | IC50 (HUVEC): 14.2 µM | inhibition [2]: 50.9% | IC50 [3]: > 1 µM

Oc1ccc(-c2nc(Cl)c(-c3ccccc3)c(Oc3ccc(OCCN4CCCC4)cc3)n2)cc1
IC50 (Ishikawa): 5.93 µM | Activity (T47D): Dose-dependent effect | IC50 (T47D): 2.73 µM | Activity (MDA-MB-231): Dose-dependent effect | IC50 (MDA-MB-231; MDA-MB-231, 48 h): 3.81 µM | Activity (MCF7 [5]): 5.49% | IC50 (MCF7 [1]): 0.81 µM | Ratio IC50 (MCF7 [6]): 16 | Activity (MCF7 [7]): Dose-dependent effect | Activity (Chorioallantoic membrane [8]): Dose-dependent effect | Activity (MCF7 [9]): Non-Toxic | IC50 (HUVEC): 4.57 µM | Activity (MCF7 [10]): Active | Activity (MCF7 [11]): 0.9% | Ratio IC50 (MCF7 [12]): 19 - 20 | inhibition [2]: 91.1% | Activity (MCF7 [13]): 75.5% | Activity (MCF7 [14]): 65.7% | Activity (MCF7 [15]): 1.11% | IC50 [3]: 0.085 µM | Activity (MCF7 [16]): 8.89% | IC50 (Estrogen receptor): 1.64 µM | inhibition [17]: Active | Activity (MCF7 [18]): 28% | Activity (MCF7 [19]): 14.5% | inhibition [20]: Active | inhibition [21]: Active | inhibition [22]: Active
